# Reference: ChEMBL document CHEMBL3593210, “Pentamidine analogs as inhibitors of [(3)H]MK-801 and [(3)H]ifenprodil binding to rat brain NMDA receptors” (Bioorg Med Chem, 2015)
# pIC50: −log10 of the molar value.
# How the values were obtained:
# [1] = target: Glutamate NMDA receptor (Rattus norvegicus) (UniProt P35439+Q00959+Q00960+Q00961+Q62645+Q8VHN2+Q9R1M7); test: Ratio of IC50 for displacement of [3H]-MK-801 from rat cortical membranes NMDA receptor in presence of 30 uM spermine to IC50 for displacement of [3H]-MK-801 from rat cortical membranes NMDA receptor in absence of 30 spermine
# Summary of the method: (§1)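 Membranes from rat frontoparietal cortex and hippocampus, prepared in 50 mM Tris acetate pH 7.0. 5 nM [3H]MK-801 was incubated with membranes (~1 mg wet tissue) for 3 h at 23 °C in 10 mM Tris acetate pH 7.0 with 10 µM glutamate and glycine, in triplicate, with or without 30 µM spermine. Compounds were tested at 3–4 concentrations. Nonspecific binding was set with 100 µM (S)-ketamine. Bound ligand was filtered and scintillation-counted. Spermine sensitivity = IC50 (with spermine)/IC50 (without).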
# Glutamate NMDA receptor [2] = test: Displacement of [3H]-MK-801 from rat cortical membranes NMDA receptor by beta counting analysis in absence of spermine; summary of the method: as §1
# Glutamate NMDA receptor [3] = test: Displacement of [3H]-MK-801 from rat cortical membranes NMDA receptor by beta counting analysis in presence of 30 uM spermine; summary of the method: as §1
# Glutamate NMDA receptor [4] = test: Displacement of [3H]-ifenprodil from rat cortical membranes NMDA receptor by beta counting analysis in absence of spermine
SMILES,Ratio IC50 [1],pIC50 (Glutamate NMDA receptor [2]),pIC50 (Glutamate NMDA receptor [3]),pIC50 (Glutamate NMDA receptor [4])
c1cc(N2CCN(c3ccc(C4=NCCN4)cc3)CC2)ccc1C1=NCCN1,15.1,5.19,3.97,–
CC(C)/N=C(/N)c1ccc(N2CCN(c3ccc(/C(N)=N\C(C)C)cc3)CC2)cc1,32.9,4.67,3.26,–
N=C(N)c1ccc(COc2ccccc2OCc2ccc(C(=N)N)cc2)cc1,10.1,5.66,4.74,5.14
N=C(N)c1ccc(NC(=O)c2ccc(C(=O)Nc3ccc(C(=N)N)cc3)cc2)cc1,0.96,4.27,4.28,–
N=C(NCCO)c1ccc(N2CCCN(c3ccc(/C(N)=N/CCO)cc3)CC2)cc1,35.7,5.03,3.49,–
CN(CCNc1ccc(C(=N)N)cc1)c1ccc(C(=N)N)cc1,30.2,5.50,4.07,5.15
CC(C)NC(=N)c1ccc(NC(=O)c2ccc(C(=O)Nc3ccc(C(=N)NC(C)C)cc3)o2)cc1,16.9,4.97,3.76,–
N=C(N)c1ccc(NC(=O)CCCCCC(=O)Nc2ccc(C(=N)N)cc2)cc1,–,< 3.00,< 3.00,–
CC(C)/N=C(\N)c1ccc(N2CCCN(c3ccc(/C(N)=N/C(C)C)cc3)CC2)cc1,25.3,4.75,3.41,–
NCCCCCCCCc1ccc(CCCCN)s1,15.1,6.28,5.21,4.31
CN(CCN(C)c1ccc(C(=N)N)cc1)c1ccc(C(=N)N)cc1,20.9,5.57,4.26,4.77
N=C(N)c1ccc(C(=O)NCCCCNC(=O)c2ccc(C(=N)N)cc2)cc1,–,< 3.00,< 3.00,–
N=C(N)c1ccc(-c2ccc(-c3ccc(C(=N)N)cc3)s2)cc1,2.61,5.18,4.75,–
N=C(N)c1ccc(N2CCCN(c3ccc(C(=N)N)cc3)CC2)cc1,20.4,6.60,5.26,4.72
N=C(N)c1ccc(-c2ccc(-c3ccc(C(=N)N)s3)s2)s1,1.5,5.27,5.17,–
N=C(N)c1ccc(OCc2cccc(COc3ccc(C(=N)N)cc3)c2)cc1,9.04,6.10,5.17,5.40
N=C(NC1CC1)c1ccc(N2CCCN(c3ccc(C(=N)NC4CC4)cc3)CC2)cc1,19.9,4.95,3.67,–
N=C(N)c1ccc(C(=O)NCCCCCCNC(=O)c2ccc(C(=N)N)cc2)cc1,4.59,3.58,2.92,–
N=C(N)c1ccc(NC(=O)CCCCC(=O)Nc2ccc(C(=N)N)cc2)cc1,3.46,3.78,3.36,–
NCCCCCCCCCCCCN,32.9,–,3.61,3.02
c1cc(N2CCN(c3ccc(C4=NCCCN4)cc3)CC2)ccc1C1=NCCCN1,13.6,4.62,3.58,–

SMILES,Ratio IC50 [1],pIC50 (Glutamate NMDA receptor [2]),pIC50 (Glutamate NMDA receptor [3]),pIC50 (Glutamate NMDA receptor [4])
N=C(N)c1ccc(NC(=O)CCCCCCCCC(=O)Nc2ccc(C(=N)N)cc2)cc1,4.07,4.80,4.20,–
N=C(N)c1ccc(OCc2ccccc2COc2ccc(C(=N)N)cc2)cc1,4,5.84,5.26,5.85
N=C(NCCCO)c1ccc(N2CCCN(c3ccc(/C(N)=N/CCCO)cc3)CC2)cc1,9.72,4.39,3.37,–
NC(N)=NCCCCN=C(N)N [ARCAINE],–,5.34,3.71,4.61
N=C(N)c1ccc(NC(=O)c2cccc(C(=O)Nc3ccc(C(=N)N)cc3)c2)cc1,0.97,4.37,4.44,–
N=C(N)c1ccc(NCCCCNc2ccc(C(=N)N)cc2)cc1,17.2,5.34,4.07,–
N=C(N)c1ccc(-c2ccc(-c3ccc(-c4ccc(C(=N)N)cc4)nc3)cn2)cc1,1.24,4.57,4.52,–
c1cc(N2CCCN(c3ccc(C4=NCCCN4)cc3)CC2)ccc1C1=NCCCN1,11.7,4.89,3.84,–
N=C(N)c1ccc(NC(=O)c2ccc(C(=O)Nc3ccc(C(=N)N)cc3)o2)cc1,1.01,3.82,3.82,–
N=C(N)c1ccc(OCCCOc2ccc(C(=N)N)cc2)cc1 [PROPAMIDINE],–,5.26,–,–
CN(CCCN(C)c1ccc(C(=N)N)cc1)c1ccc(C(=N)N)cc1,14.7,5.74,4.61,4.51
c1cc(N2CCCN(c3ccc(C4=NCCN4)cc3)CC2)ccc1C1=NCCN1,30.1,5.52,4.04,–
C/N=C(\N)c1ccc(-c2ccc(-c3ccc(/C(N)=N/C)cc3)o2)cc1,3.47,5.16,4.62,–
N=C(N)NCCCCNC(=N)N,33.6,–,–,–
N=C(N)c1ccc(OCc2ccc(COc3ccc(C(=N)N)cc3)cc2)cc1,5.25,5.28,4.59,4.97
CCN(CCNc1ccc(C(=N)N)cc1)c1ccc(C(=N)N)cc1,19.3,5.58,4.32,4.89
N=C(N)c1ccc(NC(=O)CCCCCCCC(=O)Nc2ccc(C(=N)N)cc2)cc1,4.25,4.58,3.95,–
N=C(N)c1ccc(OCCCCOc2ccc(C(=N)N)cc2)cc1,–,4.75,–,–
N=C(N)c1ccc(-c2ccc(-c3nc4ccc(C(=N)N)cc4[nH]3)s2)cc1,4.14,5.49,4.87,–
N=C(N)c1ccc(NC(=O)CCCC(=O)Nc2ccc(C(=N)N)cc2)cc1,2.81,3.64,3.17,4.26
N=C(NC1CC1)c1ccc(N2CCN(c3ccc(C(=N)NC4CC4)cc3)CC2)cc1,21.8,4.71,3.33,–

SMILES,Ratio IC50 [1],pIC50 (Glutamate NMDA receptor [2]),pIC50 (Glutamate NMDA receptor [3]),pIC50 (Glutamate NMDA receptor [4])
N=C(N)c1ccc(NC(=O)CCCCCCC(=O)Nc2ccc(C(=N)N)cc2)cc1,7.25,4.64,3.77,–
N=C(N)c1ccc(-c2ccc(-c3ccc(-c4ccc(C(=N)N)o4)s3)s2)o1,4.26,5.30,4.93,–
N=C(N)c1ccc(NCCNc2ccc(C(=N)N)cc2)cc1,30.2,5.70,4.29,6.12
N=C(N)c1ccc(N2CCN(c3ccc(C(=N)N)cc3)CC2)cc1,26.2,5.51,4.15,4.77
N=C(NC1CCCC1)c1ccc(N2CCCN(c3ccc(C(=N)NC4CCCC4)cc3)CC2)cc1,10.6,5.09,4.07,–
Cc1ccc(S(=O)(=O)N(CCOc2ccc(C(=N)N)cc2)CCOc2ccc(C(=N)N)cc2)cc1,6.28,6.62,5.88,6.39
N=C(N)c1ccc(C(=O)NCCCNC(=O)c2ccc(C(=N)N)cc2)cc1,–,< 3.00,< 3.00,–
CCCNC(=N)c1ccc(N2CCN(c3ccc(C(=N)NCCC)cc3)CC2)cc1,21.8,4.80,3.43,–
N=C(N)c1ccc(NCCCCCCCCNc2ccc(C(=N)N)cc2)cc1,4.37,5.14,4.51,–
N=C(N)c1ccc(NCCCCCCNc2ccc(C(=N)N)cc2)cc1,5.26,5.36,4.62,–
N=C(N)c1ccc(NCCCCCCCNc2ccc(C(=N)N)cc2)cc1,5.37,5.33,4.60,–
N=C(N)c1ccc(C(=O)NCCCCCNC(=O)c2ccc(C(=N)N)cc2)cc1,–,3.16,< 3.00,–
CCCC/N=C(/N)c1ccc(N2CCN(c3ccc(/C(N)=N\CCCC)cc3)CC2)cc1,16,4.99,3.86,–
CCCCNC(=N)c1ccc(N2CCCN(c3ccc(C(=N)NCCCC)cc3)CC2)cc1,11.2,5.00,3.99,–
N=C(N)c1ccc(-c2ccc(-c3ccc(C(=N)N)cc3)c(F)c2)cc1,4.63,5.00,4.47,–
N=C(N)c1ccc(C(=O)Nc2cccc(NC(=O)c3ccc(C(=N)N)cc3)n2)cc1,1.85,3.90,3.63,–
N=C(N)c1ccc(-c2ccc(-c3ccc(C(=N)N)cc3)o2)cc1 [FURAMIDINE],2.37,5.37,5.13,–
N=C(N)c1ccc(NC(=O)CCCCCCCCCCC(=O)Nc2ccc(C(=N)N)cc2)cc1,2.98,5.02,4.56,–
CC(C)(C)/N=C(\N)c1ccc(N2CCCN(c3ccc(/C(N)=N/C(C)(C)C)cc3)CC2)cc1,16.8,4.46,3.25,–
N=C(NC1CCCC1)c1ccc(N2CCN(c3ccc(C(=N)NC4CCCC4)cc3)CC2)cc1,19.3,5.03,3.80,–
CC/N=C(\N)c1ccc(-c2ccc(-c3ccc(/C(N)=N/CC)cc3)o2)cc1,2.56,4.91,4.51,–
